Measured values published in ChEMBL document CHEMBL1127672, “Synthesis and biological evaluation of 2',3'-dideoxy-L-pyrimidine nucleosides as potential antiviral agents against human immunodeficiency virus (HIV) and hepatitis B virus (HBV)” (J Med Chem, 1994).

Tests used:
CCRF-CEM [1] = experiment: In vitro cytotoxicity against human CCRF-CEM T-lymphoblastic leukemia cells was determined; assay type: functional, cell-based
Outline: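 CCRF-CEM suspension cultures in RPMI 1640 plus 10% horse serum, 37 °C, 5% CO2; exponential-phase cells at 2 × 10^4 cells/mL given various concentrations; cell numbers counted after 3 days versus drug-free control; 50% value read from plot of cell number against concentration.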

Hepatoma cell line = experiment: The compound was tested for antiviral activity against Hepatitis B virus in human hepatoma cells.; assay type: functional; conditions: read-out: ED50 (the source's name)
Outline: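 HBV-carrying human hepatoma 2.2.15 cells, six-day-old cultures in MEM with Earle's salts and 10% FBS, given varying drug concentrations for 3 days, medium renewed with same drug for a further 3 days; virions in harvested medium PEG-precipitated, viral DNA measured by Southern analysis against untreated controls; ED50 = 50% inhibition.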

MT2 = experiment: The compound was tested for antiviral activity against HIV-1 in MT-2 cells; assay type: functional, Homo sapiens; conditions: read-out: ED50 (the source's name)
Outline: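 MT-2 cells (1 × 10^4/well, triplicate) in RPMI 1640 with 10% dialysed FBS infected with HIV-1 HTLV-IIIB at 0.1 TCID50/cell (0.01 for one compound), immediately added to serial drug dilutions; after 5 days, MTT read at A595; % protection versus infected and uninfected no-drug controls; ED50 from log plots.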

CCRF-CEM [2] = experiment: Concentration of compound required to inhibit the synthesis of mitochondrial DNA (mt DNA) in human CCRF-CEM T-lymphoblastic leukemia cells; assay type: functional, cell-based
Outline: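 CEM cells exposed to varying drug concentrations, collected, washed in PBS, lysed in 10 mM Tris-HCl pH 7.0 by freeze-thaw; RNase A (10 μg/mL final) then proteinase K for 1 h; DNA blotted onto nylon after NaI addition and boiling 10 min. IC50 = concentration inhibiting mt DNA synthesis by 50%.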

[3] = Homo sapiens, Hepatoma cell line

| Compound | IC50 (CCRF-CEM [1]; Homo sapiens, CCRF-CEM) | EC50 (Hepatoma cell line; [3]) | EC50 (MT2; Homo sapiens, MT2) | IC50 (CCRF-CEM [1]; ccrf-cem) | EC50 (Hepatoma cell line) | EC50 (MT2) | IC50 (CCRF-CEM [2]; ccrf-cem) | IC50 (CCRF-CEM [2]; Homo sapiens, CCRF-CEM) |
| --- | --- | --- | --- | --- | --- | --- | --- | --- |
| O=c1[nH]c(=O)n(C2CCC(CO)O2)cc1F (stereo not drawn) | > 100 µM | > 10 µM | > 100 µM | – | – | – | – | – |
| Cc1cn([C@@H]2CC[C@H](CO)O2)c(=O)[nH]c1=O | – | > 10 µM | > 100 µM | – | – | – | – | – |
| Nc1nc(=O)n([C@H]2CC[C@H](CO)O2)cc1F | > 100 µM | 0.5 µM | 6 µM | – | – | – | – | – |
| O=c1ccn(C2CCC(CO)O2)c(=O)[nH]1 (stereo not drawn) | > 100 µM | > 100 µM | > 100 µM | – | – | – | – | – |
| Nc1nc(=O)n([C@@H]2CC[C@H](CO)O2)cc1F (stereo in doubt; form 1) | – | – | – | 2 µM | 10 µM | 2 µM | – | – |
| Nc1ccn([C@H]2CC[C@@H](CO)O2)c(=O)n1 (stereo in doubt; form 1) [ZALCITABINE] | – | – | – | 28 µM | 2.8 µM | 1.5 µM | 0.022 µM | – |
| Nc1nc(=O)n([C@@H]2CC[C@H](CO)O2)cc1F (stereo in doubt; form 2) | – | – | – | 67 µM | 0.01 µM | 0.5 µM | – | > 100 µM |
| Nc1ccn([C@H]2CC[C@@H](CO)O2)c(=O)n1 (stereo in doubt; form 2) [ZALCITABINE] | – | – | – | – | 5 µM | > 100 µM | – | – |
| Nc1ccn([C@H]2CC[C@@H](CO)O2)c(=O)n1 (stereo in doubt; form 3) [ZALCITABINE] | – | – | – | 70 µM | 0.01 µM | 5 µM | > 100 µM | – |
